Assay results as given in ChEMBL document CHEMBL4513216, “Probing the Open Global Health Chemical Diversity Library for Multistage-Active Starting Points for Next-Generation Antimalarials” (ACS Infect Dis, 2020).

Experiment: Toxicity liver stage against HepG2, at 10uM
Assay type: cell-based
Set-up: test concentration 10 uM, cell line HepG2-A16-CD81EGFP
Conditions: human, HepG2-A16-CD81EGFP cells; read-out: INHIBITION
Procedure, shortened: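 Uninfected HepG2-A16-CD81EGFP cells, 3 × 10^3 per well, 1536-well, plated on prespotted compound at 10 μM final, parasite-free screening media added to match infected plates; puromycin 10 μM positive, DMSO 0.5% negative; run in parallel with 48 h PbLuc assay at 37 °C, 5% CO2; viability by CellTiter-Glo luminescence, normalized to controls.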

Row | Structure (SMILES) | cytotoxicity at 10 µM
1 | Cc1ccsc1CN1CC2(CCN(C(=O)C3CC3)CC2)CC1C(=O)O (stereo not given) | 3.24%
2 | Cn1ccnc1CN1CCc2ncnc(N3CCCC(C#N)C3)c2CC1 (stereo not given) | -5.1%
3 | N#Cc1c(F)cccc1NCCCOCC1CCOCC1 | -1.25%
4 | CC(C)(C)CN(CCC#N)C(=O)c1cccc(CC#N)c1 | 7.05%
5 | O=C(Nc1nc2c(s1)CN(S(=O)(=O)C1CC1)CC2)c1ccc(Cl)s1 | 21.3%
6 | COc1ccc(CN2CCc3c(nc(-c4ccccn4)[nH]c3=O)C2)cc1 | -15.9%
7 | O=C(CCc1nc(-c2ccccc2)no1)N[C@H]1COC[C@@H]1N1CCCC1 | -1.83%
8 | Cc1nc(O)c2nnn(C[C@H]3CCCN3C(=O)CCC3CCCC3)c2n1 | 5.02%
9 | Cc1cccc(-c2ccc(C(=O)NCCN3CCOCC3)c(=O)[nH]2)c1 | -5.88%
10 | CCn1nc(C)c(CCN2CC3(CCOC3)CCC2=O)c1C (stereo not given) | -118%
11 | Cc1ccc(C(C(=O)O)N2CCCN(Cc3ccccn3)CC2)c(F)c1 (stereo not given) | -1.62%
12 | O=C(O)c1ccccc1-c1ccc(CN2CCC(CO)C2)cn1 (stereo not given) | -1.79%
13 | Cc1cnc(N2CCN(C)c3ncccc3C2)nc1 | -5.86%
14 | Cc1noc(NS(=O)(=O)c2ccc(Cl)s2)c1C | 5.3%
15 | CC(C)c1cc(C(=O)N2CCCN(CCCc3ccccc3)CC2)[nH]n1 | 0.271%
16 | COc1cc(CNC(=O)N(Cc2ccc(F)cc2F)C2CC2)ccn1 | -9.17%
17 | Cn1cc(C(=O)N2CC[C@@H]3[C@@H]2CCN3Cc2cccc(C#N)c2)cn1 | -71.3%
18 | CSc1ccc(CNC(=O)NCC(O)c2cccc(F)c2)cc1 (stereo not given) | -6.16%
19 | CN(C)S(=O)(=O)N1C[C@@H]2C[C@H](C(=O)Nc3ccccc3)[C@H](C1)O2 | 5.86%
20 | CC(=O)NCc1noc2c1CN(CCN1CCCC1)CC2 | -5.46%
21 | COC(=O)CC(c1cccs1)c1oc(C)cc(=O)c1O (stereo not given) | 2.99%
22 | Cn1cc(Br)c(=O)c(NS(=O)(=O)c2ccc(F)cc2)c1 | -8.87%
23 | Cc1ccc(NC(=O)CNC(C)CN2CCCCC2)c(F)c1 (stereo not given) | -51.6%
24 | Cc1cc(C[C@@H]2COC[C@H]2NCc2ccc(Cl)c(Cl)c2)on1 | -5.44%
25 | CN(C)CC(=O)N1Cc2cc(N(C)C)ccc2C1c1cnco1 (stereo not given) | -0.757%
26 | Cc1cc(C(=O)N2CCCC(n3nc(C)cc3C)C2)on1 (stereo not given) | -7.69%
27 | CCOc1ccc2[nH]c(=O)c(CN3CCN(S(N)(=O)=O)CC3)cc2c1 | -6.39%
28 | CCS(=O)(=O)NCC(=O)N(C1CC1)C1Cc2ccccc2C1 | 4.25%

Row | Structure (SMILES) | cytotoxicity at 10 µM
29 | O=C(c1cn(-c2cccc(Cl)c2F)nn1)N1CCCSCC1 | 3.98%
30 | O=C(NCc1ccccc1CN1CCCC1=O)Nc1nncs1 | -2.82%
31 | Cc1ccc2nc(C(=O)N(C)[C@@H]3CC[C@@H](N4CCCC4)[C@@H]3O)cn2c1 | 1.67%
32 | CC(=O)N1CCO[C@@H]2CN(Cc3cccc(Cl)c3)C[C@@H]2C1 | -104%
33 | CC(C)c1nnc(CCC(=O)N2CCCC(c3cnccn3)C2)o1 (stereo not given) | 1.88%
34 | COc1ccccc1CN1CC(O)CN(S(=O)(=O)C(C)C)CC1=O (stereo not given) | -12.4%
35 | N#Cc1ccc(N2CCN(c3cnccn3)CC2)cc1C(F)(F)F | 38.6%
36 | O=C(NCCOCCO)c1cnc(-c2ccccc2)nc1O | 0.701%
37 | CCOC(=O)c1coc(N2CCN(Cc3ccc(C)cc3)C(=O)C2)n1 | -0.0261%
38 | Cc1nc(CSc2nc(=O)ccn2C(C)C)cs1 | 16.4%
39 | CN1CCC2(CC1)CNC(=O)c1ccccc1O2 | -1.24%
40 | O=C(Cn1cc(C2CC2)nn1)N(Cc1ccco1)CC1CCCO1 (stereo not given) | 0.0636%
41 | CN(C)[C@@H]1CCN(C(=O)NC2CCCC2)[C@H]1Cc1cnn(C)c1 | -0.336%
42 | Cn1c(SCC(O)COCc2ccc(Cl)cc2)nnc1C1CC1 (stereo not given) | 14%
43 | O=C(Nc1ccc(Cl)cn1)C1CCCN(CCc2ccncc2)C1 (stereo not given) | -8.87%
44 | CN(CCSc1nncn1CC(F)(F)F)c1ccccc1 | -1.86%
45 | CS(=O)(=O)NC(=O)c1ccn(-c2cccc(Br)c2)n1 | -3.64%
46 | N#Cc1ccc(N2CCC(NS(=O)(=O)c3cccs3)CC2)c(F)c1 | 20.5%
47 | Cc1ccc(NC(=O)C(C)n2ccc(C(F)(F)F)n2)nc1 (stereo not given) | 9.6%
48 | CCCC(=O)N1CC[C@@H]2[C@H](CC1)N(Cc1cccc(C)n1)CCS2(=O)=O | -2.88%
49 | COc1cccc(CC2CN(C3CCCCC3)CCO2)c1 (stereo not given) | -11.9%
50 | Cc1ccc(S(=O)(=O)NCCNC(=O)c2ccoc2)cc1C | -3.26%
51 | c1ccc2oc(CN3CCCC(Cn4cncn4)C3)nc2c1 (stereo not given) | -7.3%
52 | O=C(CCc1ccccc1)N1CCn2cc(Cn3cncn3)nc2C1 | -0.881%
53 | CC(C)CC(NC(=O)CN(C)c1cnccn1)c1cccs1 (stereo not given) | 2.84%
54 | CC(C)C(Sc1nnnn1C1CC1)C(=O)NCc1ccccc1 (stereo not given) | -3.46%
55 | O=S(=O)(c1c(N2CCCCC2)ccc2nonc12)N1CCCCC1 | -3.39%
